Experimental data as given in ChEMBL document CHEMBL1687712, “Antiviral effects of lamivudine, emtricitabine, adefovir dipivoxil, and tenofovir disoproxil fumarate administered orally alone and in combination to woodchucks with chronic woodchuck hepatitis virus infection” (Antimicrob Agents Chemother, 2008).
Calls of active or inactive are those of the source. The rule behind the calls is not given here.

Legend:
[1] = system: Woodchuck hepatitis virus; assay: Antiviral activity against Woodchuck hepatitis virus infected in woodchuck assessed as reduction of viral DNA replicative intermediate level per ug of total cell DNA at 15 mg/kg, po qd measured on 36th week on 48 weeks study (reference value: 1132 +/- 738 pg); format: functional
Outline: (§1)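 Chronic WHV-carrier woodchucks, 5 per group, 15 mg/kg/day oral once daily for 48 weeks in liquid diet. Needle liver biopsies were snap-frozen in liquid nitrogen and stored at −70°C. Hepatic WHV DNA replicative intermediates were quantified by Southern blot (pg/μg total cell DNA) and WHV RNA by Northern blot; group means ± SD were compared with pretreatment and placebo.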

[2] = system: Woodchuck hepatitis virus; assay: Antiviral activity against Woodchuck hepatitis virus infected in woodchuck assessed as reduction of viral DNA replicative intermediate level per ug of total cell DNA at 15 mg/kg, po qd measured on 12th week on 48 weeks study (reference value: 1495 +/- 890 pg); format: functional; outline: as §1
[3] = system: Woodchuck hepatitis virus; assay: Antiviral activity against Woodchuck hepatitis virus infected in woodchuck assessed as frequency of hepatocytes expressing viral antigen at 15 mg/kg, po qd measured on 12th week on 48 weeks study; format: functional, Hepatocyte
Outline: (§2)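 Chronic WHV-carrier woodchucks, 5 per group, given 15 mg/kg/day orally once daily for 48 weeks in liquid diet; placebo is diet alone. Liver biopsies at pretreatment, weeks 12, 36, 48 and 12 weeks after withdrawal. Cytoplasmic WHsAg staining scored 0–4: 1 ≤1%, 2 ≤2%, 3 ≤5%, 4 ≥10% of hepatocytes.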

[4] = system: Woodchuck hepatitis virus; assay: Antiviral activity against Woodchuck hepatitis virus infected in woodchuck assessed as frequency of hepatocytes expressing viral antigen at 15 mg/kg, po qd for 48 weeks measured on 60th week; format: functional, Hepatocyte; outline: as §2
[5] = system: Woodchuck hepatitis virus; assay: Antiviral activity against Woodchuck hepatitis virus infected in woodchuck assessed as absent of lesion in portal hepatitis at 15 mg/kg, po qd measured on 12th week on 48 weeks study; format: functional, organism-based; set-up: dose 15 mg/kg
Outline: (§3)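 Adult chronic WHV-carrier woodchucks (neonatally inoculated), 5 per group, given drug once daily by dose syringe in semisynthetic liquid diet, for 48 weeks; placebo got diet alone. Ultrasound-guided needle liver biopsies under ketamine/xylazine anesthesia at pretreatment, weeks 12, 36, 48 and 12 weeks post-withdrawal. Biopsies were formalin-fixed, paraffin-embedded and H&E stained. Portal and lobular hepatitis were graded 0 (absent) to 4 (most severe).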

[6] = system: Woodchuck hepatitis virus; assay: Antiviral activity against Woodchuck hepatitis virus infected in woodchuck assessed as reduction of viral antigen level in serum at 15 mg/kg, po qd measured on 12th week on 48 weeks study (reference value: 4.3 +/- 1.5 log10 ng/ml); format: functional
[7] = system: Woodchuck hepatitis virus; assay: Antiviral activity against Woodchuck hepatitis virus infected in woodchuck assessed as reduction of viral antigen level in serum at 15 mg/kg, po qd measured on 36th week on 48 weeks study (reference value: 3.8 +/- 1.3 log10 ng/ml); format: functional
[8] = system: Woodchuck hepatitis virus; assay: Antiviral activity against Woodchuck hepatitis virus infected in woodchuck assessed as reduction of viral antigen level in serum at 15 mg/kg, po qd for 48 weeks (reference value: 3.8 +/- 1.3 log10 ng/ml); format: functional
[9] = system: Woodchuck hepatitis virus; assay: Antiviral activity against Woodchuck hepatitis virus infected in woodchuck assessed as reduction of viral antigen level in serum at 15 mg/kg, po qd for 48 weeks measured on 60th week (reference value: 3.3 +/- 1.6 log10 ng/ml); format: functional
[10] = system: Woodchuck hepatitis virus; assay: Antiviral activity against Woodchuck hepatitis virus infected in woodchuck assessed as reduction of viral DNA replicative intermediate level per ug of total cell DNA at 15 mg/kg, po qd for 48 weeks (reference value: 995 +/- 736 pg); format: functional; outline: as §1
[11] = system: Woodchuck hepatitis virus; assay: Antiviral activity against Woodchuck hepatitis virus infected in woodchuck assessed as reduction of viral DNA replicative intermediate level per ug of total cell DNA at 15 mg/kg, po qd for 48 weeks measured on 60th week (reference value: 979 pg); format: functional; outline: as §1
[12] = system: Woodchuck hepatitis virus; assay: Antiviral activity against Woodchuck hepatitis virus infected in woodchuck assessed as reduction of viral RNA level per ug of total cell DNA at 15 mg/kg, po qd measured on 12th week on 48 weeks study (reference value: 46 +/- 25 pg); format: functional; outline: as §1
[13] = system: Woodchuck hepatitis virus; assay: Antiviral activity against Woodchuck hepatitis virus infected in woodchuck assessed as reduction of viral RNA level per ug of total cell DNA at 15 mg/kg, po qd measured on 36th week on 48 weeks study (reference value: 33 +/- 21 pg); format: functional; outline: as §1
[14] = system: Woodchuck hepatitis virus; assay: Antiviral activity against Woodchuck hepatitis virus infected in woodchuck assessed as reduction of viral RNA level per ug of total cell DNA at 15 mg/kg, po qd for 48 weeks (reference value: 34 +/- 20 pg); format: functional; outline: as §1
[15] = system: Woodchuck hepatitis virus; assay: Antiviral activity against Woodchuck hepatitis virus infected in woodchuck assessed as reduction of viral RNA level per ug of total cell DNA at 15 mg/kg, po qd for 48 weeks measured on 60th week (reference value: 27 pg); format: functional; outline: as §1
[16] = system: Woodchuck hepatitis virus; assay: Antiviral activity against Woodchuck hepatitis virus infected in woodchuck assessed as reduction of viral antigen positive hepatocytes at 15 mg/kg, po qd measured on 12th week on 48 weeks study (reference value: 55 +/- 32 %); format: functional, Hepatocyte; set-up: scale not given: the % may be the effect or the level left
Outline: (§4)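 Chronic WHV-carrier woodchucks, 5 per group, 15 mg/kg/day oral once daily for 48 weeks in liquid diet. Liver biopsies were taken at pretreatment, weeks 12, 36, 48 and week 60. Percentage of hepatocytes positive for WHcAg was given as group mean ± SD and compared with pretreatment and placebo.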

[17] = system: Woodchuck hepatitis virus; assay: Antiviral activity against Woodchuck hepatitis virus infected in woodchuck assessed as reduction of viral antigen positive hepatocytes at 15 mg/kg, po qd measured on 36th week on 48 weeks study (reference value: 41 +/- 25 %); format: functional, Hepatocyte; set-up: scale not given: the % may be the effect or the level left; outline: as §4
[18] = system: Woodchuck hepatitis virus; assay: Antiviral activity against Woodchuck hepatitis virus infected in woodchuck assessed as reduction of viral antigen positive hepatocytes at 15 mg/kg, po qd for 48 weeks study (reference value: 35 +/- 27 %); format: functional, Hepatocyte; set-up: scale not given: the % may be the effect or the level left; outline: as §4
[19] = system: Woodchuck hepatitis virus; assay: Antiviral activity against Woodchuck hepatitis virus infected in woodchuck assessed as reduction of viral antigen positive hepatocytes at 15 mg/kg, po qd for 48 weeks measured on 60th week (reference value: 26 %); format: functional, Hepatocyte; set-up: scale not given: the % may be the effect or the level left; outline: as §4
[20] = system: Woodchuck hepatitis virus; assay: Antiviral activity against Woodchuck hepatitis virus infected in woodchuck assessed as frequency of hepatocytes expressing viral antigen at 15 mg/kg, po qd measured on 36th week on 48 weeks study; format: functional, Hepatocyte; outline: as §2
[21] = system: Woodchuck hepatitis virus; assay: Antiviral activity against Woodchuck hepatitis virus infected in woodchuck assessed as frequency of hepatocytes expressing viral antigen at 15 mg/kg, po qd for 48 weeks; format: functional, Hepatocyte; outline: as §2
[22] = system: Woodchuck hepatitis virus; assay: Antiviral activity against Woodchuck hepatitis virus infected in woodchuck assessed as absent of lesion in portal hepatitis at 15 mg/kg, po qd for 48 weeks; format: functional, organism-based; set-up: dose 15 mg/kg; outline: as §3
Marmota monax [23] = assay: Toxicity in Woodchuck hepatitis virus infected woodchuck assessed as change in body weight at 15 mg/kg, po qd for 48 weeks measured up to 60 weeks; format: organism-based; set-up: dose 15 mg/kg, route oral; conditions: in vivo
Outline: (§5)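 Chronic WHV-carrier woodchucks, 5 per group, were dosed orally once daily in liquid diet for 48 weeks, with a placebo diet-only group. Body weights were monitored. Complete blood counts were taken 2 weeks pretreatment, at weeks 12, 36 and 48 of treatment, and 12 weeks after withdrawal. Values were compared with placebo controls.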

Marmota monax [24] = assay: Toxicity in Woodchuck hepatitis virus infected woodchuck assessed as effect on hematological parameters at 15 mg/kg, po qd for 48 weeks measured up to 60 weeks; format: organism-based; set-up: dose 15 mg/kg, route oral; conditions: in vivo; outline: as §5
Marmota monax [25] = assay: Toxicity in Woodchuck hepatitis virus infected woodchuck assessed as increase of liver sorbitol dehydrogenase activity at 15 mg/kg, po qd measured on 4 to 24 weeks on 48 week study; format: organism-based; set-up: dose 15 mg/kg, route oral; conditions: in vivo
Outline: (§6)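 Woodchucks chronically infected with WHV, 5 per group, received oral drug once daily in liquid diet for 48 weeks; placebo got diet only. Serum chemistry (GGT, ALP, ALT, AST, SDH, among others) was run 2 weeks pretreatment, at week 0, every other week to week 12, then monthly to week 48. Sampling continued at 2, 4, 6, 8 and 12 weeks post-treatment.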

Marmota monax [26] = assay: Toxicity in Woodchuck hepatitis virus infected woodchuck assessed as increase of liver alanine aminotransferase activity at 15 mg/kg, po qd measured on 4 to 24 weeks on 48 week study; format: organism-based; set-up: dose 15 mg/kg, route oral; conditions: in vivo; outline: as §6
Marmota monax [27] = assay: Toxicity in Woodchuck hepatitis virus infected woodchuck assessed as increase of liver sorbitol dehydrogenase activity at 15 mg/kg, po qd measured on 28 to 48 weeks on 48 week study; format: organism-based; set-up: dose 15 mg/kg, route oral; conditions: in vivo; outline: as §6
Marmota monax [28] = assay: Toxicity in Woodchuck hepatitis virus infected woodchuck assessed as increase of serum gamma-glutamyltransferase activity at 15 mg/kg, po qd for 48 weeks; format: organism-based; set-up: dose 15 mg/kg, route oral; conditions: in vivo, 8064 h; outline: as §6
Marmota monax [29] = assay: Toxicity in Woodchuck hepatitis virus infected woodchuck assessed as increase of liver alanine aminotransferase activity at 15 mg/kg, po qd for 48 weeks; format: organism-based; set-up: dose 15 mg/kg, route oral; conditions: in vivo, 8064 h; outline: as §6
Marmota monax [30] = assay: Toxicity in Woodchuck hepatitis virus infected woodchuck assessed as increase of liver aspartate aminotransferase activity at 15 mg/kg, po qd for 48 weeks; format: organism-based; set-up: dose 15 mg/kg, route oral; conditions: in vivo, 8064 h; outline: as §6
Marmota monax [31] = assay: Toxicity in Woodchuck hepatitis virus infected woodchuck assessed as increase of liver alkaline phosphatase activity at 15 mg/kg, po qd for 48 weeks; format: organism-based; set-up: dose 15 mg/kg, route oral; conditions: in vivo, 8064 h; outline: as §6
[32] = system: Woodchuck hepatitis virus; assay: Antiviral activity against Woodchuck hepatitis virus infected in woodchuck assessed as absent of lesion in lobular hepatitis at 15 mg/kg, po qd measured on 12th week on 48 weeks study; format: functional, organism-based; set-up: dose 15 mg/kg; outline: as §3

Compound | Activity [1] [pg] | Activity [2] [pg] | Activity [3] [%] | Activity [4] [%] | Activity [5] | Activity [6] [log10ng/ml] | Activity [7] [log10ng/ml] | Activity [8] [log10ng/ml] | Activity [9] [log10ng/ml] | Activity [10] [pg] | Activity [11] [pg] | Activity [12] [pg] | Activity [13] [pg] | Activity [14] [pg] | Activity [15] [pg] | Activity [16] [%] | Activity [17] [%] | Activity [18] [%] | Activity [19] [%] | Activity [20] [%] | also measured
Nc1nc(=O)n([C@@H]2CS[C@H](CO)O2)cc1F [EMTRICITABINE] | 644 | 845 | 2 | 10 | Active | 4.5 | 4.5 | 4.4 | 4.7 | 428 | 1239 | 42 | 43 | 35 | 48 | 47 | 63 | 40 | 64 | 10 | Activity [21]: 10%; Activity [22]: Active; Activity (Marmota monax [23]): Non-toxic; Activity (Marmota monax [24]): Non-toxic; Activity (Marmota monax [25]): Toxic; Activity (Marmota monax [26]): Toxic; Activity (Marmota monax [27]): Toxic; Activity (Marmota monax [28]): Toxic; Activity (Marmota monax [29]): Toxic; Activity (Marmota monax [30]): Toxic; Activity (Marmota monax [31]): Toxic
Nc1ccn([C@@H]2CS[C@H](CO)O2)c(=O)n1 [LAMIVUDINE] | 1133 | 982 | 1 | 5 | Active | 4.7 | 5.2 | 4.4 | 4.6 | 413 | 1063 | 39 | 47 | 33 | 46 | 39 | 59 | 36 | 48 | 5 | Activity [21]: 5%; Activity [32]: Active; Activity (Marmota monax [23]): Non-toxic; Activity (Marmota monax [24]): Non-toxic; Activity (Marmota monax [25]): Toxic; Activity (Marmota monax [26]): Toxic; Activity (Marmota monax [27]): Toxic; Activity (Marmota monax [28]): Toxic; Activity (Marmota monax [29]): Toxic; Activity (Marmota monax [30]): Toxic; Activity (Marmota monax [31]): Toxic
